Activity calls are given as the source filed them. The rule behind the calls is not given here.
Tests used:
A549 [1] = experiment: Induction of apoptosis in human A549 cells assessed as increase in Bax expression at 2 to 8 uM after 24 hrs by Western blot analysis; format: functional, cell-based
How it was run: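 Western blot of A549 cells treated for 24 h. Lysates in RIPA buffer were run on SDS-PAGE and transferred to PVDF. Primary antibody at 1:1000 overnight at 4 °C, secondary antibody at 1:3000-1:5000 for 1 h, ECL detection. Densitometry was normalised to GAPDH; mean ± S.E.M. from three independent experiments.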

A549 [2] = experiment: Induction early apoptosis in human A549 cells assessed as increase in ROS generation after by flow cytometric analysis; format: functional, cell-based
How it was run: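 Intracellular ROS measured in A549 cells seeded to about 75% confluence. After treatment, cells were stained with ROS detection solution at 37 °C for 20 min, washed three times in serum-free medium, and analysed by flow cytometry.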

[3] = target: T1, Epidermal growth factor receptor (Homo sapiens, UniProt P00533); experiment: Inhibition of EGFR signalling in human A549 cells assessed as reduction in EGFR phosphorylation after 24 hrs by Western blot analysis; format: cell-based
How it was run: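 A549 cells in 6-well plates were lysed in RIPA buffer with protease inhibitors on ice for 30 min and cleared at 4 °C. Protein was quantified by BCA, run on SDS-PAGE and transferred to PVDF. Membranes were blocked with milk, probed with primary antibody (1:1000) overnight at 4 °C, then secondary antibody (1:3000-1:5000) 1 h at RT. Detection by ECL; band densitometry normalised to GAPDH (β-actin also used). Three independent experiments.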

A549 [4] = experiment: Induction of apoptosis in human A549 cells assessed as low mitochondrial membrane potential at 4 uM after 12 hrs by JC-1 staining-based flow cytometric analysis (reference value: 6.3%); format: functional
A549 [5] = experiment: Induction of apoptosis in human A549 cells assessed as high mitochondrial membrane potential at 12 uM after 12 hrs by JC-1 staining-based flow cytometric analysis (reference value: 90.6%); format: functional
How it was run: (§1)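 JC-1 staining of A549 cells treated for 12 h. CCCP-treated wells, 20 min at 37 °C, served as positive control. Collected cells were incubated with JC-1 solution at 37 °C for 30 min, washed, and analysed by flow cytometry for the fraction with high ΔΨm and for PI-positive cells. Results are mean ± S.E.M. of three replicates.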

A549 [6] = experiment: Induction of apoptosis in human A549 cells assessed as viable cells at 4 uM after 24 hrs by Annexin-V/PI staining based flow cytometry analysis (reference value: 91.4%); format: functional; conditions: A549, 24 h, read-out: Activity
How it was run: (§2)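 A549 cells seeded overnight at 37 °C, 5% CO2, then exposed to 0, 2, 4, 8 or 12 µM for 24 h (dose series) or 8 µM for 0, 12, 24, 36 h (time series). Harvested, PBS-washed, stained with Annexin V-FITC and PI in binding buffer 15 min at room temperature in the dark, analysed by flow cytometry; three independent experiments.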

A549 [7] = experiment: Cell cycle arrest in human A549 cells assessed as accumulation at G2/M phase at 8 uM after 36 hrs by RNAse A/ PI staining based flow cytometric analysis (reference value: 12.65%); format: functional
How it was run: (§3)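 A549 cells at 5.0×10^4 per well were grown 12 h at 37 °C. Treatment was 0, 2, 4 or 8 µM for 24 h, or 8 µM for 0, 12, 24 or 36 h. Cells were fixed in 70% ethanol at −20 °C for at least 12 h, then stained in PBS with 0.1 mg/mL RNase A and 5 µg/mL PI. At least 10,000 events per sample were collected by flow cytometry to give G0/G1, S and G2/M percentages.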

A549 [8] = experiment: Induction of apoptosis in human A549 cells assessed as early apoptotic cells at 12 uM after 24 hrs by Annexin-V/PI staining based flow cytometry analysis (reference value: 1.15%); format: functional
A549 [9] = experiment: Antimigratory activity against human A549 cells measured up to 48 hrs by phase contrast microscopic based wound healing assay; format: functional, cell-based
How it was run: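 A549 monolayer seeded at 2×10^5 cells per cm² overnight, incubated 24 h, then scratched with a micropipette tip. The same cell-free area was imaged by phase-contrast microscopy at 0, 24 and 48 h. Wound area was outlined by image analysis to quantify the reduction in cell-free space; n = 3.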

A549 [10] = experiment: Induction of apoptosis in human A549 cells assessed as necrotic cells after at 12 uM 24 hrs by Annexin-V/PI staining based flow cytometry analysis (reference value: 1.81%); format: functional; how it was run: as §2
A549 [11] = experiment: Cell cycle arrest in human A549 cells assessed as accumulation at G1 phase at 8 uM after 12 hrs by RNAse A/ PI staining based flow cytometric analysis (reference value: 67.69%); format: functional; how it was run: as §3
A549 [12] = experiment: Induction of apoptosis in human A549 cells assessed as high mitochondrial membrane potential at 4 uM after 12 hrs by JC-1 staining-based flow cytometric analysis (reference value: 90.6%); format: functional; how it was run: as §1
A549 [13] = experiment: Cell cycle arrest in human A549 cells assessed as accumulation at G1 phase at 4 uM after 24 hrs by RNAse A/ PI staining based flow cytometric analysis (reference value: 73.30%); format: functional; how it was run: as §3
A549 [14] = experiment: Induction of apoptosis in human A549 cells assessed as increase in late apoptotic cells at 4 to 12 uM after 12 hrs by PI-staining based flow cytometric analysis; format: functional, cell-based; how it was run: as §1
A549 [15] = experiment: Cell cycle arrest in human A549 cells assessed as accumulation at S phase at 8 uM after 36 hrs by RNAse A/ PI staining based flow cytometric analysis (reference value: 19.66%); format: functional; how it was run: as §3
A549 [16] = experiment: Induction of apoptosis in human A549 cells assessed as late apoptotic cells at 12 uM after 24 hrs by Annexin-V/PI staining based flow cytometry analysis (reference value: 5.69%); format: functional
A549 [17] = experiment: Cell cycle arrest in human A549 cells assessed as accumulation at S phase at 8 uM after 24 hrs by RNAse A/ PI staining based flow cytometric analysis (reference value: 17.23%); format: functional; how it was run: as §3
A549 [18] = experiment: Induction of apoptosis in human A549 cells at 8 uM by Annexin-V/PI staining based flow cytometry analysis; format: functional, cell-based; conditions: TDE = time-dependent effect; how it was run: as §2
A549 [19] = experiment: Cell cycle arrest in human A549 cells assessed as accumulation at G1 phase at 8 uM after 36 hrs by RNAse A/ PI staining based flow cytometric analysis (reference value: 67.69%); format: functional; how it was run: as §3
[20] = target: T1, Epidermal growth factor receptor; experiment: Potency index, ratio of shi-konin IC50 to compound IC50 for inhibition of C-terminal His-tagged N-terminal GST-tagged human EGFR (668 to 1210 residues) expressed in baculovirus infected Sf9 cells after 30 mins in presence of gamma-[32p-ATP] binding assay
A549 [21] = experiment: Induction of apoptosis in human A549 cells assessed as viable cells at 8 uM after 24 hrs by Annexin-V/PI staining based flow cytometry analysis (reference value: 88.4%); format: functional; conditions: A549, 24 h, read-out: Activity; how it was run: as §2
A549 [22] = experiment: Induction of apoptosis in human A549 cells assessed as early apoptotic cells at 8 uM after 36 hrs by Annexin-V/PI staining based flow cytometry analysis (reference value: 2.02%); format: functional
A549 [23] = experiment: Cell cycle arrest in human A549 cells assessed as accumulation at S phase at 8 uM after 12 hrs by RNAse A/ PI staining based flow cytometric analysis (reference value: 19.66%); format: functional; how it was run: as §3

T1 sequence (P00533 whole entry): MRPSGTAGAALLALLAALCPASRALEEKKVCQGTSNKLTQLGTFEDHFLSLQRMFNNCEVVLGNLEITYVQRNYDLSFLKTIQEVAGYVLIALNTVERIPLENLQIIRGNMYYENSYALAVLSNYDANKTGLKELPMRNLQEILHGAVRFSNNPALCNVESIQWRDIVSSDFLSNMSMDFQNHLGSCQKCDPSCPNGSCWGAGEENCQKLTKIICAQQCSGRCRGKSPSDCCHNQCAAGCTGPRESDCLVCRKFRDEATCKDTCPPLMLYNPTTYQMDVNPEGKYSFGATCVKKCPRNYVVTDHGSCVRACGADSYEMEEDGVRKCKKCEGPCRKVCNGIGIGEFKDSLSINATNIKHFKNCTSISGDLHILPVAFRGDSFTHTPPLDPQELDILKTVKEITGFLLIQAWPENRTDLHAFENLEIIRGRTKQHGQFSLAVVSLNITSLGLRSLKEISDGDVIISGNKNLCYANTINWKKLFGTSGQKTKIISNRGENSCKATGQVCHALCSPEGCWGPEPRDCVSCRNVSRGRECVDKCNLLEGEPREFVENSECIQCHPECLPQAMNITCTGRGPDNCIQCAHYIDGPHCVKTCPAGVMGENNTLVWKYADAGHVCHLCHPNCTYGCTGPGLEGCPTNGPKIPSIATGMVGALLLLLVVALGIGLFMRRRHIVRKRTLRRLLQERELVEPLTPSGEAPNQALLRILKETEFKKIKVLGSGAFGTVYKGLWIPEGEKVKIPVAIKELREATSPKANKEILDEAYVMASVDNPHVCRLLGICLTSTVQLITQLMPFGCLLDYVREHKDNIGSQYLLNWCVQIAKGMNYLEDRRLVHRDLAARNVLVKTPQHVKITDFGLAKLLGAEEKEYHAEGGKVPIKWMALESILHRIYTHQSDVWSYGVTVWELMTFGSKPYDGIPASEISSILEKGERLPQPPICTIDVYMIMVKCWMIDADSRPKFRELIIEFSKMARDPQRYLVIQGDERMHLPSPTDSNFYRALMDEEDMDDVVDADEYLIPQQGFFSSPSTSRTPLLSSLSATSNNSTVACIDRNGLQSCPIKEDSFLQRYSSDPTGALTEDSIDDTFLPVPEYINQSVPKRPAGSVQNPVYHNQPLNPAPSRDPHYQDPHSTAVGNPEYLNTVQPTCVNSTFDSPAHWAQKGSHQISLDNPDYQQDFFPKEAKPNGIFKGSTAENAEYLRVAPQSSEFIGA

CC(C)=CC[C@@H](OC(=O)/C=C\C(=O)c1ccc(F)cc1)C1=CC(=O)c2c(O)ccc(O)c2C1=O
Activity (A549 [1]): Active | Activity (A549 [2]): Dose-dependent effect | inhibition [3]: Dose-dependent effect | Activity (A549 [4]): 27.9% | Activity (A549 [5]): 38.6% | viability at 4 µM (A549 [6]): 71.7% | Activity (A549 [7]): 46.55% | Activity (A549 [8]): 42.6% | inhibition (A549 [9]): Dose-dependent effect | Activity (A549 [10]): 4.16% | Activity (A549 [11]): 55.88% | Activity (A549 [12]): 67.8% | Activity (A549 [13]): 59.17% | Activity (A549 [14]): inactive | Activity (A549 [15]): 22.57% | Activity (A549 [16]): 38.1% | Activity (A549 [17]): 19.66% | Activity (A549 [18]): Tde | Activity (A549 [19]): 30.88% | Ratio IC50 [20]: 6 | viability at 8 µM (A549 [21]): 37.1% | Activity (A549 [22]): 43.8% | Activity (A549 [23]): 24.72%

Source: ChEMBL document CHEMBL4406881, “Design, synthesis and biological evaluation of benzoylacrylic acid shikonin ester derivatives as irreversible dual inhibitors of tubulin and EGFR” (Bioorg Med Chem, 2019)
